# Assay results reported in ChEMBL document CHEMBL1125713, “Synthesis and antiarrhythmic activity of cis-2,6-dimethyl-alpha,alpha-diaryl-1-piperidinebutanols” (1991).
# Tests used:
# Canis familiaris [1] = assay: Antiarrhythmic effect in coronary artery ligated dogs model at a dose of 5 mg/kg, administered intravenously and value noted at 20 min; type: functional, Canis lupus familiaris, Heart; settings: route intravenous
# Procedure, shortened: (§1)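 Coronary-ligated dogs with ventricular arrhythmias. Dosing was 5 mg/kg in 10–20 mL isotonic saline, given as an iv infusion over 5 min. Limb lead II ECG was monitored continuously for up to 6 h. Percent normal sinus beats was scored at control, end of dose, 20 min and 1 h. Values are mean ± SEM for three or more animals, mean ± SD for two.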
# Canis familiaris [2] = assay: Antiarrhythmic effect in coronary artery ligated dogs model at a dose of 5 mg/kg, value noted at end dose.; type: functional, Canis lupus familiaris, Heart; procedure, shortened: as §1
# Canis familiaris [3] = assay: Antiarrhythmic effect in coronary artery ligated dog model at a dose of 5 mg/kg, administered intravenously and value noted at 1 hr; type: functional, Canis lupus familiaris, Heart; settings: route intravenous; procedure, shortened: as §1
# Canis familiaris [4] = species on record: Canis familiaris; assay: Compound was evaluated for the activity rating; type: functional, Canis lupus familiaris
# Procedure, shortened: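 In ligated dogs given 5 mg/kg iv over 5 min, group % normal beats was plotted at end of dose, 20 min and 1 h. The area under this curve minus the control area was divided by the same area for an ideal response (100% normal beats for the whole hour), then multiplied by 100.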
# Canis familiaris [5] = assay: Compound was evaluated for the heart rate effect in normal dogs at a dose of 5 mg/kg, administered intravenously and value noted at end dose.; type: functional, Canis lupus familiaris; settings: route intravenous
# Procedure, shortened: (§2)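 Conscious normal dogs, trained and sling-restrained, received the same iv dosing: 5 mg/kg infused over 5 min. Heart rate came from continuous limb lead II ECG at control, end of dose, 20 min and 1 h. Values are mean ± SD for two dogs.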
# Canis familiaris [6] = species on record: Canis familiaris; assay: Compound was evaluated for the duration of sustained effect; type: functional, Canis lupus familiaris
# Procedure, shortened: (§3)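 Normal dogs received 5 mg/kg iv over 5 min, with heart rate tracked by continuous ECG. Dogs above 140 beats/min were followed until the rate fell to 140. The sustained effect was rated long (>2 h), moderate (0.5–2 h) or short (<0.5 h).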
# Canis familiaris [7] = species on record: Canis familiaris; assay: Compound was evaluated for the degree of tachycardia.; type: functional, Canis lupus familiaris
# Procedure, shortened: (§4)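 Conscious normal dogs received 5 mg/kg iv over 5 min, with heart rate from limb lead II ECG. Tachycardia was graded as severe (≥200 beats/min), moderate (160–199), slight (<160 after a rise of ≥20) or none (change <20 beats/min).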
# Canis familiaris [8] = assay: Compound was evaluated for the heart rate effect in normal dogs at a dose of 5 mg/kg, administered intravenously and value noted at 20 min.; type: functional, Canis lupus familiaris; settings: route intravenous; procedure, shortened: as §2
# Canis familiaris [9] = assay: Compound was evaluated for the heart rate effect in normal dogs at a dose of 5 mg/kg, administered intravenously and value noted at 1h.; type: functional, Canis lupus familiaris; settings: route intravenous; procedure, shortened: as §2
# Canis familiaris [10] = species on record: Canis familiaris; assay: Compound was evaluated for the degree of tachycardia; 160-199; type: functional, Canis lupus familiaris; procedure, shortened: as §4
# Canis familiaris [11] = species on record: Canis familiaris; assay: Compound was evaluated for the duration of sustained effect; 0.5-2; type: functional, Canis lupus familiaris; procedure, shortened: as §3
# Canis familiaris [12] = species on record: Canis familiaris; assay: Compound was evaluated for the degree of tachycardia 160-199; type: functional, Canis lupus familiaris; procedure, shortened: as §4
# Canis familiaris [13] = species on record: Canis familiaris; assay: Compound was evaluated for the degree of tachycardia; type: functional, Canis lupus familiaris; procedure, shortened: as §4
SMILES,Normal beats (Canis familiaris [1]),Normal beats (Canis familiaris [2]),Normal beats (Canis familiaris [3]),Activity rating (Canis familiaris [4]),Heart rate (Canis familiaris [5]),Duration (Canis familiaris [6]),Heart rate (Canis familiaris [7]),Heart rate (Canis familiaris [8]),Heart rate (Canis familiaris [9]),Heart rate (Canis familiaris [10]),Duration (Canis familiaris [11]),Heart rate (Canis familiaris [12]),Beats/min (Canis familiaris [5]),Beats/min (Canis familiaris [13]),Beats/min (Canis familiaris [8]),Beats/min (Canis familiaris [9])
Cl.OC(CCCN1CCCCC1)(c1ccccc1)c1ccccn1 (stereo unspecified),21%,97%,8%,17,–,–,–,–,–,–,–,–,–,–,–,–
CC1CCCC(C)N1CCCC(O)(c1ccccc1)c1cccnc1.Cl (stereo unspecified),16%,43%,6%,13,–,–,–,–,–,–,–,–,–,–,–,–
Cc1ccccc1C(O)(CCCN1C(C)CCCC1C)c1ccccc1.Cl (stereo unspecified),61%,92%,61%,60,155 beats min-1,>2 h,<160 beats min-1,149 beats min-1,151 beats min-1,–,–,–,–,–,–,–
CC1CCCC(C)N1CCCC(O)c1ccccc1.Cl (stereo unspecified),45%,99%,10%,35,–,–,–,–,–,–,–,–,–,–,–,–
CC1CCCC(C)N1CCCC(O)(c1ccccn1)c1ccccn1.Cl (stereo unspecified),68%,90%,32%,53,–,–,–,–,–,–,–,–,–,–,–,–
CC1CCCC(C)N1CCCC(O)(c1ccccc1)C1CCCCC1.Cl (stereo unspecified),65%,98%,68%,66,176 beats min-1,–,–,152 beats min-1,121 beats min-1,160 beats min-1,0.5 h,–,–,–,–,–
CCC1CCCCN1CCCC(O)(c1ccccc1)c1ccccc1.Cl (stereo unspecified),48%,87%,37%,46,–,–,–,–,–,–,–,–,–,–,–,–
CC1CCCC(C)N1CCCC(c1ccccc1)c1ccccn1.Cl (stereo unspecified),37%,62%,67%,47,–,–,–,–,–,–,–,–,–,–,–,–
CC1CCCC(C)N1CCCC(C#N)(c1ccccc1)c1ccccc1.Cl (stereo unspecified),88%,90%,65%,82,168 beats min-1,>2 h,–,147 beats min-1,137 beats min-1,–,–,160 beats min-1,–,–,–,–
CC1CCCC(C)N1CCC(C(N)=O)(c1ccccc1)c1ccccc1.Cl (stereo unspecified),51%,64%,83%,39,–,–,–,–,–,–,–,–,–,–,–,–
CC1CCCC(C)N1CCC(O)(c1ccccc1)c1ccccc1.Cl (stereo unspecified),96%,97%,74%,86,137 beats min-1,–,–,117 beats min-1,130 beats min-1,–,–,–,–,–,–,–
CC(=O)NCC(CCCN1C(C)CCCC1C)(c1ccccc1)c1ccccc1.Cl (stereo unspecified),71%,95%,53%,62,–,–,–,–,–,–,–,–,–,–,–,–
CC1CCCC(C)N1CCCC(c1ccccc1)c1ccccc1.Cl (stereo unspecified),97%,95%,92%,94,–,>2 h,–,–,–,–,–,–,255,>=200,218,179
CC1CCCC(C)N1CCCC(O)(c1ccccc1)c1ccccc1.Cl (stereo unspecified),86%,96%,76%,81,187 beats min-1,–,–,155 beats min-1,165 beats min-1,160 beats min-1,–,–,–,–,–,–
CC1CCCC(C)N1CCCC(C(N)=O)(c1ccccc1)c1ccccc1.Cl (stereo unspecified),90%,98%,94%,91,235 beats min-1,>2 h,>200 beats min-1,223 beats min-1,215 beats min-1,–,–,–,–,–,–,–
CC1CCC(C)N1CCCC(O)(c1ccccc1)c1ccccc1.Cl (stereo unspecified),39%,69%,35%,29,243 beats min-1,>2 h,>200 beats min-1,218 beats min-1,193 beats min-1,–,–,–,–,–,–,–
CC1CCCC(C)N1CCC(C#N)(c1ccccc1)c1ccccc1.Cl (stereo unspecified),72%,91%,65%,70,–,–,–,–,–,–,–,–,–,–,–,–
CC1CCCC(C)N1CCCC(O)(c1ccccc1)c1ccncc1 (stereo unspecified),11%,51%,7%,13,–,–,–,–,–,–,–,–,–,–,–,–
CC1CCC(C)N1CCCCC(O)(c1ccccc1)c1ccccn1 (stereo unspecified),52%,88%,43%,42,–,–,–,–,–,–,–,–,–,–,–,–
CC1CCCC(C)N1CCCC(C#N)(c1ccccc1)c1ccccn1 (stereo unspecified),50%,100%,97%,36,154 beats min-1,<0.5 h,<160 beats min-1,154 beats min-1,131 beats min-1,–,–,–,–,–,–,–
CC(=O)NCC(CCN1C(C)CCCC1C)(c1ccccc1)c1ccccc1 (stereo unspecified),62%,82%,49%,53,141 beats min-1,<0.5 h,<160 beats min-1,119 beats min-1,103 beats min-1,–,–,–,–,–,–,–
CC1CCCC(C)N1CCC(CN)(c1ccccc1)c1ccccc1 (stereo unspecified),61%,100%,39%,50,–,–,–,–,–,–,–,–,–,–,–,–
CC1CCCC(C)N1CCCCC(O)(c1ccccc1)c1ccccc1 (stereo unspecified),84%,99%,51%,72,137 beats min-1,–,–,139 beats min-1,140 beats min-1,–,0.5 h,–,–,–,–,–
CC1CCCC(C)N1CCCC(C(N)=O)(c1ccccc1)c1ccccn1 (stereo unspecified),87%,96%,62%,80,197 beats min-1,–,–,145 beats min-1,129 beats min-1,160 beats min-1,0.5 h,–,–,–,–,–
CC1CCCC(C)N1CC(O)(c1ccccc1)c1ccccc1 (stereo unspecified),16%,56%,16%,15,115 beats min-1,–,–,92 beats min-1,96 beats min-1,–,–,–,–,–,–,–
Cl.OC(CCCN1CCCCC1)(c1ccccc1)c1ccccc1 [DIPHENIDOL HYDROCHLORIDE],54%,90%,34%,39,200 beats min-1,>2 h,–,155 beats min-1,142 beats min-1,160 beats min-1,–,–,–,–,–,–
CC(C)N(CCC(C(N)=O)(c1ccccc1)c1ccccn1)C(C)C (stereo unspecified) [DISOPYRAMIDE],60%,89%,16%,49,–,–,–,–,–,–,–,–,–,–,–,–
CC1CCCC(C)N1CCCC(O)(c1ccccc1)c1ccccn1.Cl (stereo unspecified) [PIRMENOL HYDROCHLORIDE],80%,94%,59%,71,194 beats min-1,>2 h,–,172 beats min-1,157 beats min-1,160 beats min-1,–,–,–,–,–,–
